“Also recorded” adds a separate entry of the source.
Columns and labels:
H2-K^d = H2-K^d (Mus musculus, UniProt P01902); assay: MHC stabilization assay; type: binding; details: T2-K^d cells, 37°C, MFI with anti-H2-K^d mAb and FITC-conjugated anti-mouse IgG
Outline: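 Peptide-pulsed T2-Kd cells were kept at 37°C, then stained with anti-H2-Kd mAb (HB159) and FITC-conjugated anti-mouse IgG. Surface Kd was read as mean fluorescence intensity. Reference samples were unpulsed cells and peptide-pulsed cells held at 4°C.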

Meth A-specific CTL = type: cell-based, mouse; details: E/T ratio 6:1, 4 h ^51Cr-release
Outline: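 Targets were T2-Kd cells pulsed with peptide, labeled with Na51CrO4, and plated at 1 × 10^3 per well. Meth A-specific CTL (cloned CD3+CD4−CD8+NK-1.1− line from Meth A-immune BALB/c mice) were added at E:T 6:1. Release was measured over 4 h and expressed as % specific lysis.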

human CD8^+ T cells = assay: in vitro stimulation of human CD8^+ T cells; type: cell-based; details: preliminary findings; listed as Hsd17b12^114T peptide
[1] = T2-K^d cells pulsed with peptide

Sequence of H2-K^d (P01902 whole entry, looked up): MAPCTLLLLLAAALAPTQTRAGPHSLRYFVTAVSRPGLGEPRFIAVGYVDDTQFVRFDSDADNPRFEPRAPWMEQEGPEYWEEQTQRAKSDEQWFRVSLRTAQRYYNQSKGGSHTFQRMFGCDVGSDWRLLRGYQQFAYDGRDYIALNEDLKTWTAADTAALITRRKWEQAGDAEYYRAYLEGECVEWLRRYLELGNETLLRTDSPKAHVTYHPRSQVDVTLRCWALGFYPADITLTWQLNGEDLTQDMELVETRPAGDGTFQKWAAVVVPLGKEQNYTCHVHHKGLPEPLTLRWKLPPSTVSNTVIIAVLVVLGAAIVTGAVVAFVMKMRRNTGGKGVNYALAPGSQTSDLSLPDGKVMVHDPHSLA

## IYDKIKTGL
H2-K^d
  affinity for H2-K^d molecules: ~ 1 × 10^−8 M
Meth A-specific CTL; [1]
  affinity of Meth A CTL for peptide: < 1e-08 M

## TYDKIKTGL
H2-K^d
  affinity for H2-K^d molecules: ~ 1 × 10^−8 M
Human CD8^+ T cells
  immunogenicity, stimulation of human CD8^+ T cells in vitro: immunogenic; also recorded: can induce effectors cross-reactive against the HSD17B12_114–122 peptide, naturally presented by human tumor cell lines
Meth A-specific CTL; [1]
  affinity of Meth A CTL for peptide: ~ 1 × 10^−10 M
  recognition by Meth A-specific CTL (in words): recognized by the Meth A-specific CTL
Meth A-specific CTL; TYDKIKTGL over IYDKIKTGL, T2-K^d cells
  fold higher affinity of Meth A CTL (TYDKIKTGL vs IYDKIKTGL): 100 ×
